# Source: ChEMBL document CHEMBL1909522, “Inhibitory effect on NO production of phenolic compounds from Myristica fragrans” (Bioorg Med Chem Lett, 2011)
# Active and inactive are the calls of the source. The rule behind the calls is not given here.
# Tests used:
# RAW264.7 [1] = test: Cytotoxicity against mouse RAW264.7 cells assessed as cell viability at 50 uM after 24 hrs by MTT assay; assay type: cell-based; details: raw264.7, 24 h
# Summary of the method: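 Cells remaining after the Griess step, with or without LPS (1 µg/mL) and compound at 50 µM for 24 h, assessed by MTT colorimetric assay for viability.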
# RAW264.7 [2] = test: Antiinflammatory activity in mouse RAW264.7 cells assessed as inhibition of LPS-induced NO production after 24 hrs by Griess reagent method; assay type: functional, cell-based; details: RAW264.7, 24 h
# Summary of the method: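 RAW264.7 cells (1 × 10^5 per well) stimulated with 1 µg/mL LPS for 24 h with or without test compounds (0.5–25 µM). Nitrite in culture supernatant measured by Griess reaction as NO marker. IC50 relative to vehicle control; average of three repeated experiments.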
# RAW264.7 [3] = test: Antiinflammatory activity in mouse RAW264.7 cells assessed as inhibition of LPS-stimulated COX2 expression after 18 hrs by immunoblot analysis; assay type: functional, cell-based
# Summary of the method: (§1)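 RAW264.7 cells pretreated 30 min with compound (0, 1, 3, 10 µM), then stimulated with LPS 1 µg/mL for 18 h. Lysates in Tris-HCl pH 7.5/NP-40 buffer with protease/phosphatase inhibitors; 50 µg protein per lane on SDS-PAGE, PVDF transfer, antibody probing, ECL detection. Densitometry normalized to α-tubulin; mean ± S.D.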
# RAW264.7 [4] = test: Antiinflammatory activity in mouse RAW264.7 cells assessed as inhibition of LPS-stimulated alpha-tubulin expression at 0.1 to 10 uM after 18 hrs by immunoblot analysis; assay type: functional, cell-based
# RAW264.7 [5] = test: Antiinflammatory activity in mouse RAW264.7 cells assessed as inhibition of LPS-stimulated iNOS expression after 18 hrs by immunoblot analysis; assay type: functional, cell-based; summary of the method: as §1
IC50 (RAW264.7 [2]) [µM],Structure (SMILES),Activity (RAW264.7 [1]),inhibition (RAW264.7 [3]),inhibition (RAW264.7 [4]),inhibition (RAW264.7 [5])
25,C/C=C/c1ccc(O[C@H](C)[C@@H](O)c2ccc(O)c(OC)c2)c(OC)c1,Non-toxic,,,
32.5,COc1cc(C[C@@H](C)[C@H](C)c2cc(O)c(O)c(OC)c2)ccc1O,Non-toxic,,,
> 50,COc1cc(CC[C@H](O)c2ccc(O)cc2O)ccc1O,Non-toxic,,,
> 50,C=CCc1cc(OC)c(O[C@H](C)[C@@H](O)c2ccc(OC)c(OC)c2)c(OC)c1,Non-toxic,,,
24.5,C=CCc1cc(OC)c(O[C@H](C)[C@@H](OC(C)=O)c2ccc(OC)c(OC)c2)c(OC)c1,,,,
2.3,O=C(CCCCCCCCc1ccc(O)c(O)c1)c1c(O)cccc1O [MALABARICONE C],Non-toxic,Dose-dependent effect,inactive,Dose-dependent effect
> 50,Oc1ccc([C@@H](O)CCc2ccc3c(c2)OCO3)c(O)c1,Non-toxic,,,

Structure (SMILES),IC50 (RAW264.7 [2]) [µM],Activity (RAW264.7 [1]),inhibition (RAW264.7 [3]),inhibition (RAW264.7 [4]),inhibition (RAW264.7 [5])
CC1=C(O)C(=O)C=C2C1=CC=C1[C@@]2(C)CC[C@@]2(C)[C@@H]3C[C@](C)(C(=O)O)CC[C@]3(C)CC[C@]12C [CELASTROL],1,,,,
